Calls of active or inactive are those of the source. No cut-off for these calls is given here.
Test system: MCF7
Assay: Cytotoxicity against human MCF7 cells after 48 hrs by MTT assay
Type: cell-based
Conditions: MCF7, 48 h
How it was run: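 MCF7 human breast adenocarcinoma cells seeded at 5 × 10³ cells/well and preincubated 24 h at 37 °C, 5% CO₂. Compounds were added at various concentrations for 48 h at 37 °C. MTT solution (5 mg/mL stock) was added for 2 h, and formazan was dissolved in 10% SDS–0.01 N HCl. OD was read at 550/700 nm in triplicate wells, and IC₅₀ was taken from % living cells vs control.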

Row | Structure (SMILES) | IC50
1 | Cc1cc2c3c(cc(C)n2C)cc(=O)cc3o1 | > 100 µM
2 | CCCCn1c(C)cc2cc(=O)cc3oc(C)cc1c23 | > 100 µM
3 | CC1=Cc2nc(C)cc3cc(OS(=O)(=O)C(F)(F)F)cc(c23)O1 | > 100 µM
4 | Cc1cc2c3c(cc(C)n2-c2ccccc2)cc(=O)cc3o1 | > 100 µM
5 | CC1=Cc2nc(C)cc3cccc(c23)O1 [7-DEHYDROXYCASSIARIN A] | > 100 µM
6 | CC(=O)Oc1cc2c3c(nc(C)cc3c1)C=C(C)O2 [ACETYLCASSIARIN A] | > 100 µM
7 | CC1=Cc2nc(C)cc3cc(OC(=O)c4ccccc4)cc(c23)O1 [BENZOYLCASSIARIN A] | > 100 µM
8 | CCCC(=O)Oc1cc2c3c(nc(C)cc3c1)C=C(C)O2 [BUTYROYLCASSIARIN A] | > 100 µM
9 | CC1=Cc2nc(C)cc3cc(OCc4ccccc4)cc(c23)O1 [CASSIARIN A BENZYL ETHER] | 72.2 µM
10 | CCCCOc1cc2c3c(nc(C)cc3c1)C=C(C)O2 [CASSIARIN A BUTYL ETHER] | 76.7 µM
11 | COc1cc2c3c(nc(C)cc3c1)C=C(C)O2 [CASSIARIN A METHYL ETHER] | 87.8 µM
12 | CC1=Cc2nc(C)cc3cc(O)cc(c23)O1 [CASSIARIN A] | > 100 µM
13 | COC(=O)CCCn1c(C)cc2cc(=O)cc3oc(C)cc1c23 [CASSIARIN B] | > 100 µM
14 | CCN(CC)CCCC(C)Nc1ccnc2cc(Cl)ccc12 (configuration not stated) [CHLOROQUINE] | 36.1 µM

Test system: Aorta
Assay: Vasorelaxant activity in Wistar rat endothelium-intact thoracic aortic rings assessed as inhibition of phenylephrine-induced tissue contraction at 30 uM
Type: functional, tissue-based
Conditions: not given
How it was run: (§1)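 Thoracic aorta rings, 3 mm, in Krebs–Henseleit solution (95% O₂/5% CO₂, 37 °C), equilibrated 60 min at 1.0 g resting tension. Rings were contracted with 3 × 10⁻⁷ M phenylephrine. Endothelium was accepted if 10⁻⁵ M acetylcholine gave 80% relaxation. At the contraction plateau, samples were added at 1 × 10⁻⁶–3 × 10⁻⁵ M. Tension was recorded isometrically; data are mean ± SEM with ANOVA/Bonferroni.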

Row | Structure (SMILES) | Activity
15 | Cc1cc2c3c(cc(C)n2C)cc(=O)cc3o1 | inactive
16 | CCCCn1c(C)cc2cc(=O)cc3oc(C)cc1c23 | inactive
17 | Cc1cc2c3c(cc(C)n2-c2ccccc2)cc(=O)cc3o1 | inactive
18 | CCCC(=O)Oc1cc2c3c(nc(C)cc3c1)C=C(C)O2 [BUTYROYLCASSIARIN A] | Active
19 | COc1cc2c3c(nc(C)cc3c1)C=C(C)O2 [CASSIARIN A METHYL ETHER] | Active
20 | CC1=Cc2nc(C)cc3cc(O)cc(c23)O1 [CASSIARIN A] | Active
21 | COC(=O)CCCn1c(C)cc2cc(=O)cc3oc(C)cc1c23 [CASSIARIN B] | inactive

Test system: Aorta
Assay: Vasorelaxant activity in Wistar rat endothelium-intact thoracic aortic rings assessed as inhibition of phenylephrine-induced tissue contraction
Type: functional, tissue-based
Conditions: not given
How it was run: as §1

Row | Structure (SMILES) | Activity
22 | COc1cc2c3c(nc(C)cc3c1)C=C(C)O2 [CASSIARIN A METHYL ETHER] | Dose-dependent effect
23 | CC1=Cc2nc(C)cc3cc(O)cc(c23)O1 [CASSIARIN A] | Dose-dependent effect

Test system: Aorta
Assay: Vasorelaxant activity in Wistar rat endothelium-removed thoracic aortic rings assessed as inhibition of phenylephrine-induced tissue contraction
Type: functional, tissue-based
Conditions: not given
How it was run: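 Isolated thoracic aorta rings, 3 mm, in oxygenated Krebs–Henseleit solution at 37 °C, equilibrated 60 min under 1.0 g tension. Rings were precontracted with 3 × 10⁻⁷ M phenylephrine, and at the plateau samples were added at 1 × 10⁻⁶–3 × 10⁻⁵ M. Relaxation was recorded by force transducer; data are mean ± SEM.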

Row | Structure (SMILES) | Activity
24 | COc1cc2c3c(nc(C)cc3c1)C=C(C)O2 [CASSIARIN A METHYL ETHER] | inactive
25 | CC1=Cc2nc(C)cc3cc(O)cc(c23)O1 [CASSIARIN A] | inactive

Test system: not listed separately
Assay: Vasorelaxant activity in Wistar rat endothelium-intact thoracic aortic rings assessed as inhibition of phenylephrine-induced tissue contraction in presence of NO synthase-inhibitor L-NMMA
Type: functional
Conditions: Thoracic aorta

Row | Structure (SMILES) | Activity
26 | CNC(=N)NCCC[C@H](N)C(=O)O | inactive

Test system: Plasmodium falciparum
Assay: Antimalarial activity against chloroquine-sensitive Plasmodium falciparum 3D7 by giemsa stain
Conditions: not given

Row | Structure (SMILES) | IC50
27 | Cc1cc2c3c(cc(C)n2C)cc(=O)cc3o1 | 23.3 µM
28 | CCCCn1c(C)cc2cc(=O)cc3oc(C)cc1c23 | 4.2 µM
29 | CC1=Cc2nc(C)cc3cc(OS(=O)(=O)C(F)(F)F)cc(c23)O1 | 0.41 µM
30 | Cc1cc2c3c(cc(C)n2-c2ccccc2)cc(=O)cc3o1 | 0.09 µM
31 | CC1=Cc2nc(C)cc3cccc(c23)O1 [7-DEHYDROXYCASSIARIN A] | 5.4 µM
32 | CC(=O)Oc1cc2c3c(nc(C)cc3c1)C=C(C)O2 [ACETYLCASSIARIN A] | 1.2 µM
33 | CC1=Cc2nc(C)cc3cc(OC(=O)c4ccccc4)cc(c23)O1 [BENZOYLCASSIARIN A] | 1.2 µM
34 | CCCC(=O)Oc1cc2c3c(nc(C)cc3c1)C=C(C)O2 [BUTYROYLCASSIARIN A] | 4.1 µM
35 | CC1=Cc2nc(C)cc3cc(OCc4ccccc4)cc(c23)O1 [CASSIARIN A BENZYL ETHER] | 14.9 µM
36 | CCCCOc1cc2c3c(nc(C)cc3c1)C=C(C)O2 [CASSIARIN A BUTYL ETHER] | 3 µM
37 | COc1cc2c3c(nc(C)cc3c1)C=C(C)O2 [CASSIARIN A METHYL ETHER] | 3.6 µM
38 | CC1=Cc2nc(C)cc3cc(O)cc(c23)O1 [CASSIARIN A] | 0.023 µM
39 | COC(=O)CCCn1c(C)cc2cc(=O)cc3oc(C)cc1c23 [CASSIARIN B] | 22 µM

Test system: not listed separately
Assay: Selectivity index, ratio of IC50 for human MCF7 to IC50 for chloroquine-sensitive Plasmodium falciparum 3D7
Conditions: not given

Row | Structure (SMILES) | Ratio IC50
40 | Cc1cc2c3c(cc(C)n2C)cc(=O)cc3o1 | > 4.2
41 | CCCCn1c(C)cc2cc(=O)cc3oc(C)cc1c23 | > 23
42 | CC1=Cc2nc(C)cc3cc(OS(=O)(=O)C(F)(F)F)cc(c23)O1 | > 244
43 | Cc1cc2c3c(cc(C)n2-c2ccccc2)cc(=O)cc3o1 | > 1110
44 | CC1=Cc2nc(C)cc3cccc(c23)O1 [7-DEHYDROXYCASSIARIN A] | > 18
45 | CC(=O)Oc1cc2c3c(nc(C)cc3c1)C=C(C)O2 [ACETYLCASSIARIN A] | > 83
46 | CC1=Cc2nc(C)cc3cc(OC(=O)c4ccccc4)cc(c23)O1 [BENZOYLCASSIARIN A] | > 83
47 | CCCC(=O)Oc1cc2c3c(nc(C)cc3c1)C=C(C)O2 [BUTYROYLCASSIARIN A] | > 24
48 | CC1=Cc2nc(C)cc3cc(OCc4ccccc4)cc(c23)O1 [CASSIARIN A BENZYL ETHER] | 4.8
49 | CCCCOc1cc2c3c(nc(C)cc3c1)C=C(C)O2 [CASSIARIN A BUTYL ETHER] | > 26
50 | COc1cc2c3c(nc(C)cc3c1)C=C(C)O2 [CASSIARIN A METHYL ETHER] | > 24
51 | CC1=Cc2nc(C)cc3cc(O)cc(c23)O1 [CASSIARIN A] | > 4350
52 | COC(=O)CCCn1c(C)cc2cc(=O)cc3oc(C)cc1c23 [CASSIARIN B] | > 4.5

Source: ChEMBL document CHEMBL1153093, “Synthesis and structure-activity relationships of cassiarin A as potential antimalarials with vasorelaxant activity” (Bioorg Med Chem, 2009)
